Sampled rows, rich in hits. Any-hit rate of the full collection: about 12%.
L major viab: Leishmania major promastigote growth inhibition. inhibition, % at 10 µM. Leishmania major promastigotes, resazurin fluorescence viability. 200,000 tested, 9% active. AID 1063;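 further: promastigotes grown with compound for 44 hours at 28 °C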
CHOP inhibitor: blocks CHOP induction under ER stress; CHO-K1 CHOP-promoter luciferase, tunicamycin-induced, 15-18 h; inhibition, % at 10 µM; 220,000 tested, 3.8% active;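 active means compounds that reduced the stress-induced luciferase reporter signal by more than about 70% of percent inhibition, limit read from the data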;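 further: 0% = tunicamycin plus vehicle and 100% = wells without tunicamycin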
Arbovirus inh: blocks arbovirus infection. arbovirus infection cell-based antiviral screen. inhibition, % at 10 µM. 200,000 tested, 0.37% active. AID 1251; in the data active means inhibition above about 30%
Rad51 HR inh: Rad51 (human) homologous recombination inhibition. Q06609. hRad51 DNA strand exchange, fluorescence dequenching. inhibition, % at 10 µM. 200,000 tested, 0.085% active. AID 1385;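 active means inhibition above 40% at the single screening dose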;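 further: 0% = DMSO control wells and 100% = blanks with heterologous ssDNA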
Target sequence (Q06609 whole entry, looked up): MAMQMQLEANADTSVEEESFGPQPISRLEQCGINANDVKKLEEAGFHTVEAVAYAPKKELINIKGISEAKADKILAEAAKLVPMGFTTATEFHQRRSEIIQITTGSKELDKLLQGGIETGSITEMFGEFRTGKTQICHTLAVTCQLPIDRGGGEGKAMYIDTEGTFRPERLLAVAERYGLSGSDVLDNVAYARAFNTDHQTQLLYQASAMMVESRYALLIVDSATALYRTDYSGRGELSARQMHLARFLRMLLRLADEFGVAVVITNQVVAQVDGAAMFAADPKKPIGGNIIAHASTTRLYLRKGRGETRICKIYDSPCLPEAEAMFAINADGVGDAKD
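Material: human Rad51–ssDNA filaments; Probe or stimulus: labelled 47-mer dsDNA for strand exchange; Doses: single 10 µM dose; Incubation: 37 °C 15-min filament assembly, 30-min compound preincubation, 15-min exchange; Technique: FRET fluorescence dequenching, excitation 485 nm, emission 520 nm; Measure: Fluorescence-based percent inhibition, control- and blank-normalised; Benchmarks: plate control and blank wells.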
PKD1 inh: inhibitors of human PKD1 kinase; Q15139; PKD1 kinase fluorescence polarization assay; inhibition, % (concentration not given with the values); 200,000 tested, 0.056% active
Wee1 stabilizer: inhibitors of human Wee1 degradation; reporter increase, % at 5 µM; 220,000 tested, 1.2% active; HeLa Luc-Wee1K328M stability, luciferase luminescence; 100% = proteasome inhibitor MG132 effect; P30291;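 active means activation above the mean of all tested compounds plus 3 SD, set per screening run, cut at about 8.8% in these data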;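 further: cells exposed to compound for 20 h before luminescence read; 0% = DMSO alone and 100% = MG132 at 30 µM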
L major 1uM: blocks Leishmania major promastigote growth at 1 uM, repeat screen; shares compounds with L major viab; L. major promastigote growth, resazurin fluorescence, 48 h; inhibition, % at 1 µM; 1,100 tested, 13% active; AID 1258;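 active means inhibition above about 50% in both repeat tests, limit read from the data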
An asterisk follows results filed as active. Unless noted, no stated cut-off is given here; in the data, active means inhibition above about 50%; inactive means the rest.

Screening S=C1NC2CCCCC2N1 (stereo unspecified) returned L major viab 11, CHOP inhibitor -4, Arbovirus inh -2, Rad51 HR inh 3, PKD1 inh 0 and Wee1 stabilizer 0.
`Cc1nc(/C(N)=N/OC(=O)Cc2ccccc2)no1` gave L major viab -4, CHOP inhibitor 2, Arbovirus inh 1, Rad51 HR inh 11, PKD1 inh 5 and Wee1 stabilizer 3.
O=C(O)c1ccc2c3c(ncnc13)-c1ccccc1C2=O was read as L major viab 98*, CHOP inhibitor 45, Arbovirus inh -28, PKD1 inh -6, Wee1 stabilizer -1 and L major 1uM 0.
For Cc1cccc(-c2cc3c(N=O)c4ccccc4c-3n[nH]2)c1 the results were L major viab 64*, CHOP inhibitor 85*, Arbovirus inh -7, Rad51 HR inh -7, PKD1 inh 4, Wee1 stabilizer 6 and L major 1uM 53*.
CC(C)(C)NC(=S)NC1CC1 was read as CHOP inhibitor 5, Rad51 HR inh 9 and Wee1 stabilizer -3.
Screening O=C(Nc1nc(-c2ccccc2)cs1)c1ccc(N2CCOCC2)c([N+](=O)[O-])c1 returned L major viab 98*, CHOP inhibitor 79*, Arbovirus inh 16, Rad51 HR inh -1, PKD1 inh -8, Wee1 stabilizer -1 and L major 1uM 14.
`CC(=O)O[C@@H]1C[C@H]2C(C)(C)C(=O)C=C[C@]2(C)[C@H]2CC[C@@]3(C)[C@H](c4ccoc4)OC(=O)[C@H]4O[C@]43[C@@]21C` gave L major viab 100*, CHOP inhibitor -27, Arbovirus inh -31, Rad51 HR inh 8, PKD1 inh 7, Wee1 stabilizer -4 and L major 1uM 94*.
Screening COc1ccc(N2CCN(C(=S)NCc3ccccc3)CC2)cc1 returned L major viab -9, CHOP inhibitor 27, Arbovirus inh -2, Rad51 HR inh 15, PKD1 inh -11 and Wee1 stabilizer 4.
CC(=O)CSc1ncnc2scc(-c3ccc(F)cc3)c12 was read as L major viab 20, CHOP inhibitor 14, Arbovirus inh 4, Rad51 HR inh 1, PKD1 inh -2 and Wee1 stabilizer -1.
FC(F)(F)c1nnc2c(Sc3ccccn3)nc3ccccc3n12 was read as L major viab 94*, CHOP inhibitor -17, Arbovirus inh -1, Rad51 HR inh -11, PKD1 inh 7, Wee1 stabilizer -2 and L major 1uM 14.
Cc1cc(NC(=O)c2ccc3c(c2)OCCO3)ccc1NC(=O)c1cc2ccccc2o1 was read as L major viab 10, CHOP inhibitor 24, Arbovirus inh -36, Rad51 HR inh -23, PKD1 inh -7 and Wee1 stabilizer -1.
For CCOC(=O)N1CCN(C(=O)c2ccc3c(c2)sc2nc(-c4ccccc4)cn23)CC1 the results were L major viab 58*, CHOP inhibitor -12, Arbovirus inh -3, Rad51 HR inh -5, PKD1 inh 5, Wee1 stabilizer 5 and L major 1uM 2.
For CCC(CC)NCC(O)COc1ccc(Br)cc1 (stereo unspecified) the results were L major viab 66*, CHOP inhibitor -2, Arbovirus inh -5, Rad51 HR inh 0, PKD1 inh 0, Wee1 stabilizer 1 and L major 1uM 6.
O=[N+]([O-])c1cc(-c2nnc(C34CC5CC(CC(C5)C3)C4)o2)cc([N+](=O)[O-])c1 was read as L major viab 100*, CHOP inhibitor 20, Arbovirus inh -7, PKD1 inh 3, Wee1 stabilizer -1 and L major 1uM 96*.
`NC(=O)CCS(=O)(=O)c1ccccc1` gave L major viab -6, CHOP inhibitor 18, Arbovirus inh -2, Rad51 HR inh 10, PKD1 inh -6 and Wee1 stabilizer -1.
Screening Cc1ccc(O)c(C=Nc2cc(C)ccc2O)c1 returned L major viab 0, CHOP inhibitor 27, Arbovirus inh -4, PKD1 inh 1 and Wee1 stabilizer 2.
Screening Cc1nn(Cc2ccc(Cl)cc2)c(=O)n1N(C)c1ncc(C(F)(F)F)cc1Cl returned L major viab 94*, CHOP inhibitor 81*, Arbovirus inh -11, Rad51 HR inh 7, PKD1 inh -7, Wee1 stabilizer 1 and L major 1uM -17.
COc1ccc(C(=O)/C=C/c2ccccc2)c(OC)c1 was read as L major viab 66*, CHOP inhibitor -97, Arbovirus inh -20, Rad51 HR inh -1, PKD1 inh 2, Wee1 stabilizer 7 and L major 1uM 10.
For Cc1ccc(CNC(=O)COC(=O)Cn2nc(C)c([N+](=O)[O-])c2C)cc1 the results were L major viab -2, CHOP inhibitor -5, Arbovirus inh 2, Rad51 HR inh -151, PKD1 inh 8 and Wee1 stabilizer -1.
CCOC(=O)c1cnc2c(OC)cccc2c1Nc1ccc2c(c1)OCCO2 was read as L major viab 53*, CHOP inhibitor 23, Arbovirus inh -5, Rad51 HR inh 5, PKD1 inh 3, Wee1 stabilizer 0 and L major 1uM 13.
For Nc1cc2c(cc1C(=O)c1ccccc1)OCCO2 the results were L major viab -3, CHOP inhibitor 37, Arbovirus inh -1, Rad51 HR inh -7, PKD1 inh -4 and Wee1 stabilizer 0.
Screening CCn1c(-c2ccc(N(C)C)cc2)nc2ccccc21 returned L major viab 97*, Arbovirus inh 16, Rad51 HR inh 0, PKD1 inh -7, Wee1 stabilizer 1 and L major 1uM 22.
For CCc1ccc(/C=C/c2c[nH]c3ccccc23)[n+](CC)c1 the results were L major viab 100*, CHOP inhibitor 6, Arbovirus inh 11, PKD1 inh -6, Wee1 stabilizer -2 and L major 1uM 10.
Cc1ccc2c(c1)C1(C(=O)N2)N2CCCC2C(C(=O)c2ccc3ccccc3c2)C12C(=O)Nc1ccccc12 (stereo unspecified) was read as CHOP inhibitor 6 and Rad51 HR inh -12.
Cc1nn(C)c(C)c1S(=O)(=O)N1CCCC(C(=O)N2CCN(c3ccc(Cl)cc3)CC2)C1 (stereo unspecified) was read as L major viab 6, CHOP inhibitor 48, Arbovirus inh 2, Rad51 HR inh -3, PKD1 inh -12 and Wee1 stabilizer 1.
`COc1ccccc1OC1OC2COC(c3ccco3)OC2C(O)C1NC(C)=O` (stereo unspecified) gave L major viab 65*, CHOP inhibitor 28, Arbovirus inh 4, Rad51 HR inh 7, PKD1 inh -16, Wee1 stabilizer 9.1* and L major 1uM -13.
COc1cccc(NC(=S)N(CCCN2CCCC2)Cc2ccco2)c1 was read as L major viab 44, CHOP inhibitor 15, Arbovirus inh 7, Rad51 HR inh -9, PKD1 inh -1 and Wee1 stabilizer 1.
Screening COc1ccc(Cc2nc(-c3ccc(Cl)cc3)no2)cc1 returned L major viab -4, CHOP inhibitor 55, Arbovirus inh -1, Rad51 HR inh 2, PKD1 inh 7 and Wee1 stabilizer 0.

Assay outcomes as filed in PubChem BioAssay.
